Data from the RNAGym collection of RNA variant scans (doi:10.1101/gad.245936.114).
Variants at the floor of the assay were thinned out.

B1: tRNA (parent)
chain: CUCUCGGUAGCCAAGUUGGUUUAAGGCGCAAGACUUUAAUUUAUCACUACGAAAUCUUGAGAUCGGGCGUUCGACUCGCCCCCGGGAGAUUUUUUCCUCGAGCAA

Variants of: B1
Test: nonsense suppression (GFP-seq) (ratio to wild type); higher = more function; SUP4oc tRNA, yeast GFP reporter sort-seq
How it was run: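 Each variant's nonsense suppression (GFPSEQ) is a cell-share-weighted bin median GFP/RFP relative to the unmutated parent tRNA. Yeast with genome-integrated tRNA variants from a ~3% random-mutation library, a galactose-driven GFP ochre reporter and RFP were grown in raffinose/galactose medium with 80 mg/L adenine, then sorted into GFP/RFP bins for Illumina sequencing. Variants needed ≥100 reads and ≥30 cells.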

Variant | nonsense suppression
A30G A74G | 0.098
A30G A74C | 0.0554
A31C C72G G78U | ≤ 0.026
G32C C34G U35C | ≤ 0.026
G28U A33C U63A U71G | ≤ 0.026
C27U U71C C77G | ≤ 0.026
A31G U35C | 0.0321
A31G U35A | 0.0292
C29A C75U | 0.0265
C27G C81G | ≤ 0.026
A30C A31U | ≤ 0.026
C27U U55C C56A G88U | ≤ 0.026
A31G U71A G73A C77U | ≤ 0.026
A31C U57A | 0.219
C27U C77A | ≤ 0.026
G28A G61A | 0.8
G28A G78C | 0.0938
G28A A33G | 0.161
G28A A33U | 0.0279
C29U G32U U57A A62G U63C G69C | ≤ 0.026
C27U A31C G61C | ≤ 0.026
A30G A33U | ≤ 0.026
A30G A33G | 0.046
A30U U58A | 0.89

Variant | nonsense suppression
A31U C81A C82G | ≤ 0.026
A31C C56G | ≤ 0.026
G28A G84A G86C | ≤ 0.026
A30U G69U C80U | ≤ 0.026
C29U U76A G84U | ≤ 0.026
C27U G32C | ≤ 0.026
A31G A33G U55C G61A | 0.727
A31C A62G G78A | ≤ 0.026
G28C G78A | 0.0288
G28C G78C | ≤ 0.026
G28A C75G | 1.02
A30U U55C A87C A89U | 0.0456
C29G U55A | ≤ 0.026
C29G C34G | ≤ 0.026
C29U C64U | 0.035
C27G U57C U58G G66A C68G | ≤ 0.026
A30G U55G U63G C64A | ≤ 0.026
A30G G61C | 0.251
A30G G61A | 0.75
G28C G85U | 0.208
G32A A62G U71G G78A G85A | ≤ 0.026
A30U A31U C80A | ≤ 0.026
A31U C75A | 0.758
A31G G67C G85A | ≤ 0.026

Variant | nonsense suppression
G28C U76C | 0.799
G28A C81U | 1.2
A31G G61C | 0.275
A31G G61A | 0.8
C27U G59U G61U G66U | ≤ 0.026
G28A A31G G73C | ≤ 0.026
A31U G85A | 0.164
A31U C81U | 0.0322
A30U C68G | ≤ 0.026
G28A C56G A89C | ≤ 0.026
A31G U57A | 0.136
A31C G84U | ≤ 0.026
A30G G73A C75A | 0.318
A31G A87G | 0.762
A31C G66C G85U | ≤ 0.026
A30U A31U | 0.035
A30U A31G | 0.25
A31G U70C | 0.0279
A30U U55G G78C A89C | ≤ 0.026
A31G G73A | 0.366
A33C C56A U58G G85U | ≤ 0.026
G28U A54U | ≤ 0.026
G28A U35G G65U G73A C80U | ≤ 0.026
C29U A30G A54C C75A | 0.0386

Variant | nonsense suppression
A31U A60C G66C U70A G85A | ≤ 0.026
C27G C80U C83A | ≤ 0.026
G32C C56G A60C | 0.275
A31G A60C | 0.177
G28C C34A C68G A89G | ≤ 0.026
G28C C34A C68G A89U | ≤ 0.026
G28A G66A | 0.152
C27G G32U C75A C81G G88C | ≤ 0.026
A30C A54U A60G A74U | ≤ 0.026
C29U G86C | 0.0331
G28A G84A | ≤ 0.026
C29U A60G | 0.114
C29U A60U | 1.18
C27G U55A A60C | 0.809
G28C A89G | 0.0403
G28C U71C | 0.112
C27G G66U | ≤ 0.026
C29U U71C | 0.0323
G28U C34A A87U | ≤ 0.026
A30U C79G | ≤ 0.026
A30U C79U | 0.144
G28U A33U | ≤ 0.026
C29A G65C U71G | ≤ 0.026
G28C G84C | 0.239

Variant | nonsense suppression
C29U G85A | 1.14
C29U G85U | 0.0262
C29G G86A | ≤ 0.026
C27G U71G | ≤ 0.026
C29U C68U | 0.272
G28C C64U | 0.0765
A30G A89C | 0.0603
A30G A89U | 0.0271
G28C U55G | ≤ 0.026
G28C U55C | 0.183
A31G A74U | 0.029
C27U A62U | 0.0346
C27U A62G | ≤ 0.026
C29A G85A | 0.115
G28A C68U | 1.17
A30G U71A | 0.05
A30G U71C | 0.035
G32U U76C | ≤ 0.026
A31U A60C | 0.0348
A31U A60U | 0.647
A31G C83U | 0.0743
A31G C83A | 0.0481
A31G G84A | ≤ 0.026
A31G G67U A74G U76G C81A | ≤ 0.026

Variant | nonsense suppression
G28C A60U U70C | ≤ 0.026
A31G U63C | 0.333
A31G U63G | 0.0741
A31G U63A | 0.684
G28A A54C | 0.878
G28A A54U | 1.1
G28U A60C | 0.669
G28U C79U | ≤ 0.026
C29U A30C | 0.196
C29U A30U | 0.124
C29U A30G | 1.1
A30U G32U C56A U58G | 1.11
G28C G61A U63C | 0.041
C27G U57C G86C | ≤ 0.026
G28A C34G G59A | ≤ 0.026
C29U C83U | 0.0384
C29U G59C | 0.0272
A31U C56A U70C A89G | ≤ 0.026
A30U A74C | 0.0264
A30U A74U | 0.0497
C29U A33U | 0.0316
A31U G59C | ≤ 0.026
A30U | 0.575
A30G | 1.11

Variant | nonsense suppression
C27U G65U | ≤ 0.026
C27U G65A | 0.0374
C29U | 1.07
C29G | ≤ 0.026
C29A | 0.113
C29A A60G | 0.0331
G28U G78U | 0.0435
G28U G78A | 0.0292
A30C U58G | 1.02
A31G U71G | ≤ 0.026
C29A A30C | ≤ 0.026
A31U U55C | 0.0547
A30C U55A | ≤ 0.026
G28C A33U C82U A89U | ≤ 0.026
C27U G85A | 0.207
G32U A54C C81G | ≤ 0.026
C29U G73A | 0.238
A30U U76G | 0.0538
C29U U35C U58G C64U G66C | ≤ 0.026
A31G U57C G78A G86A | ≤ 0.026
G28A A31G | 0.98
C29U U57G G85C | ≤ 0.026
G28U A62G U63A A74C | ≤ 0.026
